In ChEMBL document CHEMBL4602706, “Natural Product Evodiamine with Borate Trigger Unit: Discovery of Potent Antitumor Agents against Colon Cancer” (ACS Med Chem Lett, 2020):
Calls of active or inactive are those of the source. No cut-off for these calls is given here.

Tests used:
[1] = target: T1, DNA topoisomerase II (Homo sapiens) (UniProt P11388+Q02880); experiment: Inhibition of Top2 (unknown origin) using supercoiled pBR322 plasmid as substrate incubated for 30 mins by PI staining based agarose gel electrophoresis analysis; assay type: protein assay
[2] = test system: A549; experiment: Antiproliferative activity against human A549 cells incubated for 72 hrs by CCK8 assay; assay type: functional, cell-based; details: Homo sapiens, A549, 72 h; read-out: IC50
In short: (§1)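 HCT116, MCF-7 and A549 human cancer cell lines; antiproliferative activity read out by CCK8 assay. Evodiamine derivatives and camptothecin served as positive controls.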

[3] = test system: HCT-116; experiment: Antiproliferative activity against human HCT116 cells incubated for 72 hrs by CCK8 assay; assay type: functional, cell-based; details: Homo sapiens, HCT-116, 72 h; read-out: IC50; in short: as §1
[4] = test system: MCF7; experiment: Antiproliferative activity against human MCF7 cells incubated for 72 hrs by CCK8 assay; assay type: functional, cell-based; details: Homo sapiens, MCF7, 72 h; read-out: IC50; in short: as §1
[5] = target: T2, DNA topoisomerase 1 (Homo sapiens) (UniProt P11387); experiment: Inhibition of Top1 (unknown origin) at 500 uM using supercoiled pBR322 plasmid DNA as substrate incubated for 15 mins by PI staining based agarose gel electrophoresis analysis
T2 sequence (whole entry): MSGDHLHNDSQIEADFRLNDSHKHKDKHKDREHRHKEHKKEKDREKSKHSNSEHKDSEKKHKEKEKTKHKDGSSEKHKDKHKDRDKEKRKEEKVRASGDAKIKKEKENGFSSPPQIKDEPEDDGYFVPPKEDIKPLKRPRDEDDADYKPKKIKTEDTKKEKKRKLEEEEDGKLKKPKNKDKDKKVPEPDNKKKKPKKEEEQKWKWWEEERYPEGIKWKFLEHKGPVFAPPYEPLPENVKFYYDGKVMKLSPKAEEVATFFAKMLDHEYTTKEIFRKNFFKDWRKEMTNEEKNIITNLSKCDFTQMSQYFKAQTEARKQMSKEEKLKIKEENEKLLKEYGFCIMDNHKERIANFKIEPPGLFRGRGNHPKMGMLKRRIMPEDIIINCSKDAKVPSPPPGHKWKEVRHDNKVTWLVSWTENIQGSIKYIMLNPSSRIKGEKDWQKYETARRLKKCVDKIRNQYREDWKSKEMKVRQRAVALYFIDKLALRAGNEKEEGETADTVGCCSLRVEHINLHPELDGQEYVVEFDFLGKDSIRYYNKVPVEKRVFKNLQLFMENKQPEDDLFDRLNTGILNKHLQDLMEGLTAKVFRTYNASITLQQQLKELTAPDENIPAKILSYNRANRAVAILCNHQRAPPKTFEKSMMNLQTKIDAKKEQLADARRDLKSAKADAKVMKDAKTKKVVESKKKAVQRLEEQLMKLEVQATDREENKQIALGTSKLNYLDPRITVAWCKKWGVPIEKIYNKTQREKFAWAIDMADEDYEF
In short: (§2)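 Top1 inhibition tested at 500, 250 and 125 μM, and over 27.9 to 250 μM for selected compounds.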

[6] = target: T1, DNA topoisomerase II (Homo sapiens); experiment: Inhibition of Top2 (unknown origin) at 50 uM using supercoiled pBR322 plasmid DNA as substrate incubated for 30 mins by PI staining based agarose gel electrophoresis analysis; assay type: protein assay
[7] = target: T2, DNA topoisomerase 1 (Homo sapiens); experiment: Inhibition of Top1 (unknown origin) at 125 uM using supercoiled pBR322 plasmid DNA as substrate incubated for 15 mins by PI staining based agarose gel electrophoresis analysis; in short: as §2
[8] = Drug metabolism in human HCT116 cells assessed as 3-Fluoro-10-hydroxy-14-methyl-8,13,13b,14-tetrahydro-7H-indolo[2',3':3,4]pyrido[2,1-b]quinazolin-5-one release by measuring retention time incubated for 8 hrs by UPLC-QTOF/MS analysis; assay type: ADME, cell-based; details: hct-116, 8 h
In short: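 Compounds incubated with HCT116 cells; culture media analysed by HPLC after 8, 48 and 72 h. Relative release rate taken from relative peak areas; parent and product identified by retention time.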

[9] = Metabolic stability in mouse liver microsomes assessed as half life at 1 uM preincubated with compound followed by NADPH addition measured upto 45 mins by LC-MS/MS analysis; assay type: ADME, Microsome
In short: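 In vitro stability in liver microsomes; terminal half-life determined.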

For `COc1cc([C@@H]2c3cc4c(cc3[C@@H](O[C@@H]3O[C@@H]5CO[C@@H](C)O[C@H]5[C@H](O)[C@H]3O)[C@H]3COC(=O)[C@H]23)OCO4)cc(OC)c1O`, the inhibition [1] was “Active”.
`CN1c2ccccc2C(=O)N2CCc3c([nH]c4ccc(B5OC(C)(C)C(C)(C)O5)cc34)C21` (stereo not given) gave an IC50 [2] of 170 nM, an IC50 [3] of 220 nM and an IC50 [4] of 390 nM.
With `CN1c2ccccc2C(=O)N2CCc3c([nH]c4ccc(B(O)O)cc34)C21` (stereo not given) the IC50 [2] was 100 nM, the inhibition [5] was “Active” and the IC50 [3] was 69 nM. For the same compound, the IC50 [4] was 160 nM.
Work on `CN1c2ccc(F)cc2C(=O)N2CCc3c(n(C(=O)OC(C)(C)C)c4ccc(OCc5ccc(B6OC(C)(C)C(C)(C)O6)cc5)cc34)C21` (stereo not given) yielded an IC50 [2] of 2230 nM, an IC50 [3] of 2170 nM and an IC50 [4] of 7850 nM.
With `CN1c2ccccc2C(=O)N2CCc3c(n(C(=O)OC(C)(C)C)c4ccc(OCc5ccc(B(O)O)cc5)cc34)C21` (stereo not given) the IC50 [2] was 7200 nM, the IC50 [3] was 520 nM and the IC50 [4] was 1580 nM.
Work on `CN1c2ccc(F)cc2C(=O)N2CCc3c(n(C(=O)OC(C)(C)C)c4ccc(OCc5ccc(B(O)O)cc5)cc34)C21` (stereo not given) yielded an IC50 [2] of 2130 nM, an IC50 [3] of 4910 nM and an IC50 [4] of 2390 nM.
`CN1c2ccc(F)cc2C(=O)N2CCc3c([nH]c4ccc(OCc5ccc(B6OC(C)(C)C(C)(C)O6)cc5)cc34)C21` (stereo not given) gave an IC50 [2] of 120 nM, an IC50 [3] of 150 nM and an IC50 [4] of 97 nM.
In the case of `CN1c2ccccc2C(=O)N2CCc3c([nH]c4ccc(OCc5ccc(B(O)O)cc5)cc34)C21` (stereo not given), the IC50 [2] is reported as 74 nM, the inhibition [5] is reported as “Active” and the inhibition [6] is reported as “Active”. The IC50 [3] was 120 nM, the IC50 [4] was 110 nM and the inhibition [7] was “Active”.
For `CN1c2ccc(F)cc2C(=O)N2CCc3c([nH]c4ccc(O)cc34)C21` (stereo not given), the Retention_time [8] was 7.3 min, the half-life at 1 µM [9] was 3.69 min and the IC50 [2] was 29 nM. For the same compound, the inhibition [5] was “Active”, the IC50 [3] was 27 nM and the IC50 [4] was 31 nM.
Work on `CN1c2ccccc2C(=O)N2CCc3c(n(C(=O)OC(C)(C)C)c4ccc(OCc5ccc(B6OC(C)(C)C(C)(C)O6)cc5)cc34)C21` (stereo not given) yielded an IC50 [2] of 3440 nM, an IC50 [3] of 4180 nM and an IC50 [4] of 4130 nM.
